Assay results of several laboratories.
Target: Alpha-glucosidase MAL12 (MAL12, Saccharomyces cerevisiae S288c, UniProt P53341)
Effect on: enzyme activity
Mode: inhibitor

COc1cc(/C=C/c2ccc(O)cc2)cc(OC)c1  IC50 (absorbance; pH 6.8): 1570 µM
Nc1c(-c2ccccc2)nc2ncnn2c1-c1cccc(Cl)c1  IC50 (absorbance): 82.5 µM
CC(=O)C1=C(C)n2c(=O)c3ccccc3c(=O)n2C1c1cn(-c2ccccc2)nc1-c1ccc(Cl)cc1 (stereo not drawn)  IC50 (absorbance): 359 µM
CC(C)(CO)CC1=C(O)C(=O)c2ccccc2C1=O  IC50: > 200 µM
C[C@H]1CN(C(=O)Nc2ccc(C(F)(F)F)cc2)CCN1c1ccnc(Nc2ccc(C(F)(F)F)cc2)n1  IC50 (absorbance; pH 6.9): 2.63 µM
CC1(C)CC(=O)C2=C(C1)n1c(=O)c3ccccc3c(=O)n1C2c1cn(-c2ccccc2)nc1-c1ccccc1 (stereo not drawn)  IC50 (absorbance): 74.2 µM
C[C@H]1CN(C(=O)Nc2ccc(Cl)c(Cl)c2)CCN1c1ccnc(Nc2ccc(Cl)cc2)n1  IC50 (absorbance; pH 6.9): 1.82 µM
COc1ccc(-c2nn(-c3ccccc3)cc2C2C3=C(CC(C)(C)CC3=O)n3c(=O)c4ccccc4c(=O)n32)cc1 (stereo not drawn)  IC50 (absorbance): 229 µM
COc1ccc(-c2nc3ncnn3c(-c3cccs3)c2N)cc1  IC50 (absorbance): 120 µM
C[C@@H]1CN(C(=O)Nc2ccc(C(F)(F)F)cc2)CCN1c1ccnc(Nc2ccc(Cl)c(O)c2)n1  IC50 (absorbance; pH 6.9): 2.08 µM
CCCCCCCCCCCCCC(=O)OCC(C)(C)CC1=C(O)C(=O)c2ccccc2C1=O  IC50: 5.3 µM
C[C@@H]1CN(C(=O)Nc2ccc(C(F)(F)F)cc2)CCN1c1ccnc(Nc2ccc(Cl)cc2)n1  IC50 (absorbance; pH 6.9): 3.47 µM
Cc1ccc(-c2nc3ncnn3c(-c3ccc(Br)cc3)c2N)cc1  IC50 (absorbance): 68.7 µM
C[C@H]1CN(C(=O)Nc2ccc(C(F)(F)F)cc2)CCN1c1ccnc(Nc2ccc(F)cc2)n1  IC50 (absorbance; pH 6.9): 1.82 µM
CC1(C)CC(=O)C2=C(C1)n1c(=O)c3ccccc3c(=O)n1C2c1cn(-c2ccccc2)nc1-c1ccc(Cl)cc1 (stereo not drawn)  IC50 (absorbance): 209 µM
